Experimental data of several laboratories.
Lines come from different studies, so protocols differ.
Target: Cyclin-dependent kinase 8 (CDK8, Homo sapiens, UniProt P49336)

SMILES	effect on	action	method	concentration	endpoint	value
Cc1cc(S(=O)(=O)N[C@H]2CC[C@H](CN3CCN(c4ccc(C5CCC(=O)NC5=O)cc4F)CC3)CC2)ccc1Nc1ncc(C(F)(F)F)c(N2CCC[C@](C)(O)C2)n1 (some centres unmarked)	binding	–	competition with immobilised ligand	1 µM	remaining binding	76%
CO[C@@H]1[C@H](N(C)C(=O)c2ccccc2)C[C@H]2O[C@]1(C)n1c3ccccc3c3c4c(c5c6ccccc6n2c5c31)C(=O)NC4	enzyme activity	inhibitor	–	1 µM	inhibition	5%
Cc1ccc(NC(=O)c2ccnc(C(F)(F)F)c2)cc1-c1cc(OCCO)nc(N2CCOCC2)c1	binding	–	competition with immobilised ligand	1 µM	remaining binding	100%
C1=C/COCc2cc(ccc2OCCN2CCCC2)Nc2nccc(n2)-c2cccc(c2)COC/1	cell-free assay	–	–	0.1 µM	remaining signal	75%
CC#CC(=O)N1CCC[C@H]1c1nc(-c2ccc(C(=O)Nc3ccccn3)cc2)c2c(N)nccn12	enzyme activity	inhibitor	–	1 µM	inhibition	5%
C[C@]1(O)CCCN(c2nc(Nc3ccc(S(=O)(=O)N[C@H]4CC[C@H](CN5CCN(c6ccc(C7CCC(=O)NC7=O)cc6F)CC5)CC4)cc3Cl)ncc2C(F)(F)F)C1 (some centres unmarked)	binding	–	competition with immobilised ligand	1 µM	remaining binding	80%
C[C@H]1CC[C@H](n2c3cnccc3c3cnc(Nc4ccc5c(n4)CCN(C(=O)CO)C5)nc32)CC1	binding	–	competition with immobilised ligand	1 µM	remaining binding	100%
CCCCC(=O)Nc1ccc(-c2ccc3ncn(CCC)c(=O)c3c2)cn1	binding	–	competition with immobilised ligand	0.5 µM	remaining binding	83%
